# According to ChEMBL document CHEMBL3585301 (Bioorg Med Chem Lett, 2014):
# Active and inactive are the calls of the source. No cut-off for these calls is given here.
# Assays:
# MV4-11 [1] = assay: Anticancer activity against human MV4-11 cells assessed as reduction in cell proliferation after 48 hrs by WST-1 assay; assay type: functional, cell-based; conditions: MV4-11, 48 h
# Procedure, shortened: (§1)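 Cells were exposed to compound for 48 h and proliferation was measured from dose-response curves. NCM460 was tested at doses up to 20 µM. U-2 OS was also read in the 2.5-5.0 µM range. IC50 was calculated from the curves. Data are mean of quadruplicates ± SD from three independent trials.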
# Jurkat E6.1 = assay: Anticancer activity against human Jurkat E6-1 cells assessed as reduction in cell proliferation after 48 hrs by WST-1 assay; assay type: functional, cell-based; conditions: Jurkat E6.1, 48 h; procedure, shortened: as §1
# [2] = Anticancer activity against human Saos2 cells assessed as reduction in cell proliferation after 48 hrs by WST-1 assay; assay type: functional, cell-based; conditions: SAOS-2, 48 h; procedure, shortened: as §1
# U2OS [3] = assay: Anticancer activity against human U2OS cells assessed as reduction in cell proliferation after 48 hrs by WST-1 assay; assay type: functional, cell-based; procedure, shortened: as §1
# [4] = Cytotoxicity against human NCM460 cells assessed as reduction in cell proliferation after 48 hrs by WST-1 assay; assay type: cell-based; conditions: NCM460, 48 h; procedure, shortened: as §1
# U2OS [5] = assay: Anticancer activity against human U2OS cells assessed as reduction in cell proliferation at 2.5 to 5 uM after 48 hrs by WST-1 assay; assay type: functional; parameters: scale not given: the % may be the effect or the level left; procedure, shortened: as §1
# SAOS-2 = assay: Induction of apoptosis in human Saos2 cells assessed as phosphatidylserine externalization at 0.01 and 5 uM after 48 hrs by AnnexinV/propidium iodide staining based Tali-image based cytometry; assay type: functional, cell-based
# Procedure, shortened: (§2)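 After 48 h treatment, phosphatidylserine externalization was detected with Annexin V–Alexa Fluor 488, and membrane-permeabilized (necrotic) cells were detected by propidium iodide uptake. Green and/or red populations were quantified by image-based cytometry. Signal above the control baseline was scored as apoptotic, necrotic, or both. Data are mean ± SD of three independent trials.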
# MV4-11 [6] = assay: Induction of apoptosis in human MV4-11 cells assessed as phosphatidylserine externalization at 0.0075 and 5 uM after 48 hrs by AnnexinV/propidium iodide staining based Tali-image based cytometry; assay type: functional, cell-based; procedure, shortened: as §2
# [7] = Induction of apoptosis in human NCM460 cells assessed as phosphatidylserine externalization 0.1 and 20 uM after 48 hrs by AnnexinV/propidium iodide staining based Tali-image based cytometry; assay type: cell-based; conditions: ncm460, 48 h; procedure, shortened: as §2
# Tubulin (Sus scrofa) [8] = biological target: T1, Tubulin (Sus scrofa) (UniProt P02554+P02550); assay: Inhibition of porcine brain tubulin polymerization at 3 uM measured for 1 hr by spectrofluorometer analysis
# T1 sequence (P02550 whole entry, looked up): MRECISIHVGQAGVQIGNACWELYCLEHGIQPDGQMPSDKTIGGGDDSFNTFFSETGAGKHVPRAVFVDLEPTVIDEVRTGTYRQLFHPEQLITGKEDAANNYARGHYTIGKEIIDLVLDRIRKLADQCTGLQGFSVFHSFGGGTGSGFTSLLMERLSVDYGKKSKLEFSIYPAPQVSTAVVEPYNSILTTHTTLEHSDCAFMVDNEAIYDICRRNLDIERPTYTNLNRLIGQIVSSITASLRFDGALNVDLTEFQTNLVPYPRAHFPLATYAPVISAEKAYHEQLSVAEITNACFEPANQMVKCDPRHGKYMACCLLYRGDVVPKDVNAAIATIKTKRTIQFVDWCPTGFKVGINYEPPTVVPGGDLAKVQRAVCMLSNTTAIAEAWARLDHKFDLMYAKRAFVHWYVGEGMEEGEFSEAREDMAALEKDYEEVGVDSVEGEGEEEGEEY
# T1 sequence (P02554 whole entry, looked up): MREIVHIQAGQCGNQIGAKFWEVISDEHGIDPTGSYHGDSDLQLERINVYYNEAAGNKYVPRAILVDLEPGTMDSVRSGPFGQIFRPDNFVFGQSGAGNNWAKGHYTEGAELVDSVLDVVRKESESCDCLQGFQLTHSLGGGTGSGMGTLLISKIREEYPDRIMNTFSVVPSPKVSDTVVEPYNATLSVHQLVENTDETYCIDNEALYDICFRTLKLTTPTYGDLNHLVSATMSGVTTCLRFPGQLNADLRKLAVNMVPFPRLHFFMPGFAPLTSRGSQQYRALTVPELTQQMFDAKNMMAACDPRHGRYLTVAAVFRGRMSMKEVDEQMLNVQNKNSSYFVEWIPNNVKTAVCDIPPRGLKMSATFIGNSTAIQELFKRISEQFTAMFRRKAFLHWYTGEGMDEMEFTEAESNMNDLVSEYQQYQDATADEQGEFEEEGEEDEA
# Procedure, shortened: (§3)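 This was an in vitro tubulin polymerization assay monitored kinetically for 1 h against a DMSO vehicle control. Polymerization was read fluorometrically from incorporation of a fluorescent reporter, in relative fluorescence units. Data are mean of duplicates ± SEM of three independent trials, compared with control.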
# Tubulin (Sus scrofa) [9] = biological target: T1, Tubulin (Sus scrofa); assay: Inhibition of porcine brain tubulin polymerization at 10 uM measured for 1 hr by spectrofluorometer analysis; procedure, shortened: as §3
# U2OS [10] = assay: Anticancer activity against human U2OS cells assessed as reduction in cell proliferation at 10 uM after 48 hrs by WST-1 assay; assay type: functional, cell-based
# Procedure, shortened: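 This was a blind single-concentration screen of a 600-compound library against U-2 OS osteosarcoma cells. Each compound was tested at 10 µM for 48 h, and reduced proliferation was flagged for follow-up.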
IC50 (MV4-11 [1]),IC50 (Jurkat E6.1),IC50 (U2OS [3]),inhibition (Tubulin (Sus scrofa) [8]),inhibition (Tubulin (Sus scrofa) [9]),Compound,IC50 [2],IC50 [4],Activity (U2OS [5]),Activity (SAOS-2),Activity (MV4-11 [6]),Activity [7],inhibition (U2OS [10])
2.76 µM,0.965 µM,> 20 µM,inactive,Active,COc1ccc(-c2ccc(OC)c(OC)c2OC)cc1O,5.43 µM,> 20 µM,60%,Active,Active,Non-toxic,Active
1.25 µM,0.486 µM,> 20 µM,Active,Active,COc1cc(-c2ccc(OC)c(OC)c2OC)ccc1O,1.77 µM,> 20 µM,60%,Active,Active,Non-toxic,Active

Compound,IC50 (MV4-11 [1]),IC50 (Jurkat E6.1),IC50 (U2OS [3]),inhibition (Tubulin (Sus scrofa) [8]),inhibition (Tubulin (Sus scrofa) [9]),IC50 [2],IC50 [4],Activity (U2OS [5]),Activity (SAOS-2),Activity (MV4-11 [6]),Activity [7],inhibition (U2OS [10])
COc1ccc(/C=C\c2cc(OC)c(OC)c(OC)c2)cc1O [COMBRETASTATIN A4],0.00627 µM,0.00608 µM,0.0141 µM,Active,,0.0114 µM,> 20 µM,30%,Active,Active,Non-toxic,
